# According to the EternaBench riboswitch data:
# Tested on: MS2 coat protein
# Assay: apparent Kd, MS2 coat protein; higher = weaker binding; RNA-MaP array
# Outline: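 Sequenced DNA templates on an Illumina sequencing chip were transcribed into the designed RNAs. These were incubated at room temperature in Tris-HCl pH 7.5 buffer containing KCl, MgCl2, BSA, DTT, tRNA and Tween20 with fluorescently labeled MS2 coat protein at 1.5 nM to 3 μM, with or without input ligand. Apparent Kd is the median of binding-curve fits per cluster, and designs with fewer than 10 clusters measured were excluded.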
# [1] = designed as: ON switch for flavin mononucleotide, no ligand
# [2] = ligand present: flavin mononucleotide, designed as: ON switch for flavin mononucleotide
# [3] = designed as: OFF switch for tryptophan, no ligand
# [4] = ligand present: tryptophan, designed as: OFF switch for tryptophan
# [5] = designed as: OFF switch for flavin mononucleotide, no ligand
# [6] = ligand present: flavin mononucleotide, designed as: OFF switch for flavin mononucleotide
sequence,measurement,setting,value
GCGCUAUUUAUUGAUACCAGAUACAGGAAUCACAUGAGGAUCACCCAUGUGGAAUGAAGGAUCCCUUGGCAGCAAUAGUCAAAAU,apparent Kd,"designed as: ON switch for theophylline, no ligand",0.0178 µM
same,apparent Kd,"ligand present: theophylline, designed as: ON switch for theophylline",0.0109 µM
GCGUGACAUGAGGAUCACCCAUGUGGCCUCGGGCUAGGAUAUGCUGAUAUACUCACCACCGCAGAAGGAGCUUCAC,apparent Kd,[1],0.142 µM
same,apparent Kd,[2],0.131 µM
GCGUGUUAUAGUCAUCGUGAGCGUCCAUCCCGAGGACCGGUACGGCCGCCACUCGCCACAGGACAUGAGGAUCACCCAUGUUAUG,apparent Kd,[3],0.015 µM
same,apparent Kd,[4],0.017 µM
GCUAGACAUGAGGAUCACCCAUGUGAGGAUAUUAGCCAAUCGAGUAAUCCGCUAUAGUUAAGAAGGCACGUGAU,apparent Kd,[5],0.0167 µM
same,apparent Kd,[6],0.016 µM
GGAUCACAUGAGGAUCACCCAUGUCAGGAUAUUAUGCCCUCCCAGUUGCUGAGACAUUUAAGAAGGGACGUGUA,apparent Kd,[5],0.0135 µM
same,apparent Kd,[6],0.0143 µM
GGAUGAAGGAAGGAUAUUACGCAGCAACGACCGUAAGAAGGUCCAACAUGAGGAUCACCCAUGUGGUGCUUACU,apparent Kd,[5],0.0332 µM
same,apparent Kd,[6],0.159 µM
GGGUAACAUGAGGAUCACCCAUGUGAGGAUAUCCAUUGUUGGCGACCGGUACGACCACGGAGAAGGCACAGUUC,apparent Kd,[5],0.035 µM
same,apparent Kd,[6],0.0695 µM
GGUAUCGUAGGAUAUUAAUGUAGCCACAUGAGGAUCACCCAUGUAGUUCUAGUGGACCGUUAAGAAGGACGUGAUC,apparent Kd,[5],0.0661 µM
same,apparent Kd,[6],0.0828 µM
GGUCUACAUGAGGAUCACCCAUGUGAGUUCACGGCAGGAUAUGGGUGCCUUUUUAGGCUACCAGAAGGGCCCUCUG,apparent Kd,[1],0.0381 µM
same,apparent Kd,[2],0.0192 µM
GUAGAACCGCAGAAGGCAUUGAUUCGAGAGCGAUGAGGAUAUGCUCGUCGACAUGAGGAUCACCCAUGUUUACGAUUGAGAUAU,apparent Kd,[1],0.0151 µM
same,apparent Kd,[2],0.00974 µM
GUAUUACGGACGGCCGCCACUGUGGGACAUGAGGAUCACCCAUGUGGCGCUACUUACAAGUGCGACAGGACCGGGUCAUGGUUUG,apparent Kd,"designed as: ON switch for tryptophan, no ligand",0.811 µM
same,apparent Kd,"ligand present: tryptophan, designed as: ON switch for tryptophan",0.301 µM
GUCAGGCAACAGAAGGGAGGAUAUAACCGACAUGAGGAUCACCCAUGUGUAAAAGAAACAGUCGCUCAGGAUAUGUUCAACGUG,apparent Kd,[1],0.0159 µM
same,apparent Kd,[2],0.00936 µM
GUCAUUCAAGUGAGGAUAUCUGCGAUGCCGAAAGGAGAGAAGGCACAUGAGGAUCACCCAUGUGGUGUUUAUAU,apparent Kd,[5],0.0345 µM
same,apparent Kd,[6],0.0574 µM
GUGCCACAUGAGGAUCACCCAUGUUUGGCAAGCAAAGGAUAUGGAAUGAUGGCUCGCAGCCCAGAAGGUUGUUGUG,apparent Kd,[1],0.00452 µM
same,apparent Kd,[2],0.00476 µM
GUUUUCAACUUGUAGGAUAUUUCUCACGAGACAUGAGGAUCACCCAUGUAGUGAACCAGGGAUCGAAAGAAGGACAUCAUGACGGU,apparent Kd,[1],0.0752 µM
same,apparent Kd,[2],0.0499 µM
UACAAAUAUCAUUACAUGAGGAUCACCCAUGUGGGACGUCGUAGAAGGGAGAUUCAAAUACAAGCUCAGGAUAUACAACUUCUG,apparent Kd,[1],0.181 µM
same,apparent Kd,[2],0.0801 µM
UAGACCGAAGGAUAUACAUGAGGAUCACCCAUGUCAAGGACAUACCCACGAAAGGCACGUAGAAGGUCGGCAUA,apparent Kd,[5],0.0182 µM
same,apparent Kd,[6],0.0331 µM
UAGCGUUCCUCAGGAUAUCCUUAAGUGGACAUGAGGAUCACCCAUGUGUGAUUCUGGGUGUUAUGGGAGAAGGGAGGGUGAUGA,apparent Kd,[5],0.299 µM
same,apparent Kd,[6],0.0475 µM
UAUAACGAAAGAGGAUAUAUCGGCCGUCUACGGAUAGAAGGCUUUCGCUAUGGCACUGAUGAUCUACAUGAGGAUCACCCAUGU,apparent Kd,[5],0.00791 µM
same,apparent Kd,[6],0.00719 µM
UAUAAUGAAGGAUAUACAUGAGGAUCACCCAUGUUAGACUCUCAGUCGACAGUAAUCCGUAGAAGGUCAUGCCA,apparent Kd,[5],0.0123 µM
same,apparent Kd,[6],0.0136 µM
UAUUUGGGCAAGAAGGCAGGUUACAGCCAGCAUUAUCCACAUGAGGAUCACCCAUGUUCGGCGACUGAGGAUAUUGCCAAACCU,apparent Kd,[5],0.0385 µM
same,apparent Kd,[6],0.0375 µM
UCAAAAUGAUAGAAGGAGGCAAUACUCGCACCUAACAUGAGGAUCACCCAUGUCUGCAGGUUGACCUAGGAUAUAUGCAGUGGA,apparent Kd,[1],0.0146 µM
same,apparent Kd,[2],0.00935 µM
UCAUAUUAAGGCGAGGAUAUACACGAUCCCACAUGAGGAUCACCCAUGUUUUGAUCAUGCCCUGUGUAGAAGGCGCACCUACGGGA,apparent Kd,[1],0.0789 µM
same,apparent Kd,[2],0.0495 µM
UCAUCGAGAGAGGAUAUCGUAGCAAUUCACCAGCGAGAAGGCUCGACAUGAGGAUCACCCAUGUGGCUCCGCUU,apparent Kd,[5],0.0242 µM
same,apparent Kd,[6],0.0736 µM
UCCCAGUAACAUGAGGAUCACCCAUGUUGGAGUGUGCCUGCUCAGGAUAUUCGCGGCAUAAAAGUGAAGAAGGGAGCUCAAACG,apparent Kd,[5],0.0131 µM
same,apparent Kd,[6],0.0113 µM
UCCCAUAUAGUAGGAUAUCUGCUACAUGAGGAUCACCCAUGUCAUAUUUUUUACCAGUCUUAGAUAGAGAAGGACUGUGGACCU,apparent Kd,[1],0.59 µM
same,apparent Kd,[2],0.373 µM
UCCCGCUGCACAGGAUAUUGGAAAAUACAUGAGGAUCACCCAUGUGCUUAUAUGAGGUCUGCCUCCAAGAAGGGUGAGAUAAUC,apparent Kd,[5],0.113 µM
same,apparent Kd,[6],0.0896 µM
UCCGGACGUUCGGCCGCCACUAAUUUACAUGAGGAUCACCCAUGUGCCAGUGGUCCGCAGAGUAAUAGGACCGGGAACCUUGGCU,apparent Kd,[3],0.026 µM
same,apparent Kd,[4],0.0292 µM
UCCGGUGACCUAGGAUAUCGUUCAACUAACAUGAGGAUCACCCAUGUGGUCUGUUUUAUGCCUGUCGAGAAGGAGGUGGAUAAG,apparent Kd,[5],0.0642 µM
same,apparent Kd,[6],0.0556 µM
UCCUAUUCAGGAUAUGCGACACGAAACAUGAGGAUCACCCAUGUCUGGGCACCUCAAAGCGCAGAAGGGAACAACG,apparent Kd,[5],0.665 µM
same,apparent Kd,[6],0.321 µM
UCCUUGGAGUCAGGAUAUGUCGACAACGGAAUGACAGAAGGGACUUGGCAGCUUAAUUCUUCAGUACAUGAGGAUCACCCAUGU,apparent Kd,[5],0.00935 µM
same,apparent Kd,[6],0.00919 µM
UCUCGUGUGAAGGAUAUAGAUAUUUAACAAAAGCUAGAAGGUCAAACAUGAGGAUCACCCAUGUUUACAUAGGA,apparent Kd,[5],0.00877 µM
same,apparent Kd,[6],0.0109 µM
UCUUUUCAACAGAAGGAAUGCAGGCGAUAUGAUUGUUUCCGUCAGACAUGAGGAUCACCCAUGUAUUAGGAUAUGUGAAACAGU,apparent Kd,[5],0.0062 µM
same,apparent Kd,[6],0.00715 µM
UGAAACUAGCCUAAGGAUAUAUAAGUGUGAACAUGAGGAUCACCCAUGUAUGGGAACAAGUGCUGAUAGAAGGUAGGAAUCUCCAA,apparent Kd,[1],0.0803 µM
same,apparent Kd,[2],0.0432 µM
UGAACACUGUGAGGAUAUCCACAUGAGGAUCACCCAUGUUUCCUCAGUGAUGCUAUAGCUUCCACGGAGAAGGCACAUGUAAUC,apparent Kd,[5],0.0312 µM
same,apparent Kd,[6],0.0482 µM
UGAGUUUACUGAGGAUAUUCGGGUCCGACGACAUGAGGAUCACCCAUGUUAGUAAUGCUGCAAGGGAAGAAGGCAGAAAGAACU,apparent Kd,[5],0.0137 µM
same,apparent Kd,[6],0.0107 µM
UGCACCGCAGGAUAUACAAUGGAGGACGUUGUGAAUCAUAGACAUGAGGAUCACCCAUGUAGAAGGGCGUAUAA,apparent Kd,[5],0.034 µM
same,apparent Kd,[6],0.0785 µM
UGCCCACAGGAGAAGGUGGCUCAACCAGAGCGCCAAGGAUAUCCGGAGUUACUCCUCACUACAUGAGGAUCACCCAUGUUUCAU,apparent Kd,[5],0.0715 µM
same,apparent Kd,[6],0.0546 µM
UGGGCGGAAGGAUAUACAUGAGGAUCACCCAUGUGUCUUUUGCUGAUGGGUGCAUAGUGUAGAAGGUCCAGUGU,apparent Kd,[5],0.0937 µM
same,apparent Kd,[6],0.0387 µM
UGUUUGCAAAGAGGAUAUUGGCCAACUGCUGGACAAGAAGGCUUUUAACAAGAUCCUUACAUGAGGAUCACCCAUGUUAGCGUA,apparent Kd,[5],0.0693 µM
same,apparent Kd,[6],0.115 µM
UUAAAACUAGGAUAUACAUGAGGAUCACCCAUGUGAACACACAAACAAAGAAAAUAAUGUAGAAGGAGACUAUA,apparent Kd,[5],0.0108 µM
same,apparent Kd,[6],0.00887 µM
UUACGGGAAGGAUAUCAUUGAAGGUACAUGAGGAUCACCCAUGUCUGAUGCGCAUCGCCGUGAGAAGGUCCUGCUU,apparent Kd,[5],0.0382 µM
same,apparent Kd,[6],0.0149 µM
